Each structure is given as a SMILES string. In all, about 300,000 compounds went through this assay and about 1,200 (0.4%) were called active.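 Rule for the calls: active = B-score over 3 SD under the library average, no early fluorescence shift, positive overall ratio signal; inactive = the rest.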 The entries come from a sample that favours actives as a whole.

The target in this experiment is Short transient receptor potential channel 4 (Mus musculus) (UniProt Q9QUQ5). Put plainly: inhibitors of mouse TRPC4 channel, primary screen, Fluo4 calcium, HEK293 TRPC4beta/mu-opioid cells (AID 2247). As to conditions: DAMGO-evoked Fluo4 calcium flux, at 10 µM; stronger effect = lower value. An outline of the steps: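 Signal: kinetic Fluo4 fluorescence imaging of calcium influx. Material: stable TRPC4beta/mu-opioid receptor HEK293 cells. Probe or stimulus: DAMGO in two steps, submaximal then maximal.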
Short transient receptor potential channel 4 (Mus musculus), sequence (Q9QUQ5 whole entry, looked up): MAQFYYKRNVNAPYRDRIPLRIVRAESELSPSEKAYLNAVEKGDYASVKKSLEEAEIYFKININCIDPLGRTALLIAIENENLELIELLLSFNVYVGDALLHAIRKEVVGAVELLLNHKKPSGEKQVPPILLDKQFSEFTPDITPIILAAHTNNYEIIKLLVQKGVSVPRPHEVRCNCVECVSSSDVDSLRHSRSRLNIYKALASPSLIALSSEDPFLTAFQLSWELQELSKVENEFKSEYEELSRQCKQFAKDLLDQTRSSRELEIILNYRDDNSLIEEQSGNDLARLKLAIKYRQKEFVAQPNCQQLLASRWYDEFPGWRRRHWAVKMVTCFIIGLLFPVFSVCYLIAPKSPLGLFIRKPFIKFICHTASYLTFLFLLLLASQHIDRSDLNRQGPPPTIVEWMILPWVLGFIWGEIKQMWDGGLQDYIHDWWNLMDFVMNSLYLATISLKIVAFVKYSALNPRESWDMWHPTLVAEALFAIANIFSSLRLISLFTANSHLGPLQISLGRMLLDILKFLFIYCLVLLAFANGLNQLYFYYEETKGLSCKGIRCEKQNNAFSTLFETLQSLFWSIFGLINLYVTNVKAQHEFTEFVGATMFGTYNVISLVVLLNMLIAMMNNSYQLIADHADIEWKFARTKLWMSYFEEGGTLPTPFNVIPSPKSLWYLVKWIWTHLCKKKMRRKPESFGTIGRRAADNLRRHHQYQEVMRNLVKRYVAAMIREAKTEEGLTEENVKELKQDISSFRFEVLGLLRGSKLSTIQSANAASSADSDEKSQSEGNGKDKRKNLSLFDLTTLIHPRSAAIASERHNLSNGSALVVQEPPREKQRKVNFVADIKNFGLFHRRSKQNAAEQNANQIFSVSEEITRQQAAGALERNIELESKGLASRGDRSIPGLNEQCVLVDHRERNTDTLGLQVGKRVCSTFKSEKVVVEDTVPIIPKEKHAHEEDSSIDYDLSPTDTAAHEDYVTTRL
For `CCCC(=O)C1CCN(Cc2ccccc2)CC1`, the B-score result is “inactive”.
On to `O=C(c1cc(C(=O)N2CCN(c3ccc(F)cc3)CC2)cc([N+](=O)[O-])c1)N1CCN(c2ccc(F)cc2)CC1`, for which the B-score entry was “inactive”.
As to `Cc1c(CCOC(=O)CC23CC4CC(CC(C)(C4)C2)C3)sc[n+]1Cc1ccc([N+](=O)[O-])cc1`, the B-score entry is “inactive”.
As for `COc1ccc(N(Cc2cc3ccc(C)cc3[nH]c2=O)S(=O)(=O)c2ccccc2)cc1`, the B-score entry is “inactive”.
`CC(C)c1nc(N2CCOCC2)c(C#N)c2c1COC(C)(C)C2`: the B-score result is “inactive”.
As for `O=C(Cn1ncc2c3ccccc3n(Cc3ccccc3)c2c1=O)NCc1ccccn1`, the B-score entry is “inactive”.
With `Cc1ccc(O)c(CNc2nc3ccccc3n2C)c1`, the B-score entry was “inactive”.
In the case of `O=C(O)C(F)(F)C(NCc1ccccc1)c1ccccc1` (configuration not stated), the B-score entry was “inactive”.
To `CCOC(=O)C1CCN(Cc2ccc(-c3ccccc3)cc2)CC1` belongs “inactive”.
As to `Cc1ccc(NS(=O)(=O)c2ccc(C)c(NC(=O)COc3ccc4ccccc4c3)c2)c(C)c1`, the B-score entry is “inactive”.
With `CCCCCCCCCCOC(=O)Cn1c(COc2cccc(OC)c2)[n+](C)c2ccccc21`, the B-score is -6 (active).
Take `N/C(=N\OC(=O)Nc1ccccc1)c1ccno1`: the B-score entry is “inactive”.
Turning to `CC(C)Oc1ccc(CCC(=O)NNC(=S)NCc2ccccc2)cc1`, the B-score is -6 (active).
In the case of `Cc1onc(-c2c(Cl)cccc2Cl)c1C(=O)c1c[nH]c(C(=O)NC2CC2)c1`, the B-score result is “inactive”.
As for `COc1ccc(-c2n[nH]c(C)c2-c2ccccc2OC)c(O)c1`, the B-score was -6 (active).
With `N#Cc1c(NC(=O)CCCl)sc2c1CCCCC2`, the B-score entry was “inactive”.
For `CC1CCCCC1NC(=O)/C(C#N)=C/C=C/c1ccccc1[N+](=O)[O-]` (configuration not stated), the B-score entry was “inactive”.
Turning to `Nc1ccc(OCC(O)C[n+]2ccc(CCS(=O)(=O)[O-])cc2)cc1` (configuration not stated), the B-score entry was “inactive”.
To `CCCCCCCCCCOC(=O)Cn1c(COc2ccc(C)cc2)[n+](C)c2ccccc21` belongs “inactive”; to `CCCc1c(C(=O)N/N=C(\C)CCc2ccc(OC)cc2)nnn1-c1nonc1N`, “inactive”; to `COc1ccc(-c2cc(C(=O)N(C)Cc3ccccc3)c3ccccc3n2)cc1`, “inactive”.
For `CC(C)c1ccc(S(=O)(=O)N2CCC3(CC2)OCCO3)cc1`, the B-score entry was “inactive”.
To `O=C(CN1CCN(c2ccccc2F)CC1)c1ccc2c(c1)OCO2` belongs “inactive”; to `Cc1onc(-c2c(F)cccc2Cl)c1C(=O)N(C)CC(=O)Nc1cccc(F)c1`, -7 (active); to `CCC1(c2ccccc2)NC(=O)N(CC(=O)c2ccc3c(c2)OCO3)C1=O` (configuration not stated), “inactive”.
The value for `CC(NCc1ccccc1OC1CCCC1)c1ccccc1` (configuration not stated) was -6 (active); that for `CCCCC(c1nnnn1CS(=O)(=O)c1ccc(C)cc1)N1CCC(C(N)=O)CC1` (configuration not stated) was “inactive”; that for `Cc1cccc2cc(CN(Cc3ccc4c(c3)OCO4)Cc3nnnn3C3CCCC3)c(=O)[nH]c12` was “inactive”.
Turning to `CCn1c(COc2cccc(OC)c2)nnc1SCC(=O)N1CCOCC1`, the B-score result was “inactive”.
The value for `CCCCc1nc(SCC(=O)Nc2nnc(C(C)C)s2)n[nH]1` was “inactive”.
To `O=C(O)c1n[nH]nc1-c1ccccc1` belongs “inactive”; to `CCOC(=O)c1cc(C#N)c(N2CCCCC2)nc1-c1ccccc1`, -8 (active); to `COc1cc(N2CCCC2)c(OC)cc1/C=C(/C#N)c1cccc(Br)c1`, “inactive”.
Regarding `CCc1ccc(C(=O)COC(=O)c2ccco2)cc1`, the B-score entry is “inactive”.
`c1ccc(COc2ccccc2CNCc2cccnc2)cc1`: the B-score entry was “inactive”.
Regarding `Cc1cc(C)c(S(=O)(=O)NCC(c2ccc3c(c2)OCO3)N2CCOCC2)c(C)c1` (configuration not stated), the B-score result is “inactive”.
The value for `Cc1cc(CNC(=O)c2cccc([N+](=O)[O-])c2)c2ccccc2n1` was “inactive”.
Turning to `Nc1nc(-c2ccccc2)cc(-c2ccccc2)n1`, the B-score result was “inactive”.
As to `CCc1nc(SCC(=O)Nc2ccccc2OC)n[nH]1`, the B-score entry is “inactive”.
In the case of `Cc1ccc(-n2c(C)cc(/C=N\NC(=O)CC(=O)NC(C)C)c2C)cc1`, the B-score result was “inactive”.
For the compound `COc1ncnc2sc3c(c12)CCCC3`, the B-score was -6 (active).
The value for `c1ccc(-c2ccccc2OCCN2CCCCC2)cc1` was “inactive”; that for `COc1ccc(NC(=O)CN(C)C(=O)c2cc(-c3ccc(C)o3)nc3ccccc23)cc1` was “inactive”.
Take `C=C(C)COc1ccc(-c2n[nH]c(C)c2-c2ccccc2)c(O)c1`: the B-score entry was “inactive”.
For the compound `CN(Cc1ccccc1F)C(=O)C(Cc1ccccc1)NC(=O)c1ccccc1` (configuration not stated), the B-score entry was “inactive”.
`Clc1ccc(-c2ncc3ccccn23)c(Cl)c1`: the B-score entry was “inactive”.
As for `CCN1CCN(CC(=O)Nc2sc3c(c2C#N)CCC3)CC1`, the B-score entry is “inactive”.
Turning to `Cc1ccc(CN2CCC(n3nccc3NC(=O)CCCc3ccccc3)CC2)o1`, the B-score entry is “inactive”.
To `CCOc1ccc(CCNC(=O)CN2C(=O)NC3(CCc4ccccc43)C2=O)cc1OCC` (configuration not stated) belongs “inactive”; to `COc1ccc(CCN2C(=O)C3CC=C(C)CC3C2=O)cc1OC` (configuration not stated), “inactive”; to `CCc1ccc(NC(=O)CN2CCC(C(=O)c3ccc(OC)cc3)CC2)cc1`, “inactive”.
Regarding `CCn1cc(CN2CCC(n3nccc3NC(=O)CCCc3ccccc3)CC2)c(C)n1`, the B-score entry is “inactive”.
As for `Oc1ccc(-c2nnc(Nc3ccccc3)c3ccccc23)cc1`, the B-score entry is “inactive”.
For the compound `Nc1ccc(Cl)c(S(=O)(=O)Nc2ccccc2Cl)c1`, the B-score result was “inactive”.
To `COc1ccccc1C(=O)N(Cc1ccc(C)o1)C1CCS(=O)(=O)C1` (configuration not stated) belongs “inactive”; to `COc1ccc(CN2CCCC(CNC(=O)c3ccc(F)cc3)C2)cc1OC` (configuration not stated), -6 (active); to `COc1ccc(NC(=O)NC2CC3CCCC(C2)N3Cc2ccccc2)cc1` (configuration not stated), “inactive”.
The value for `COc1cccc(CNc2ncc(-c3ccccc3)n2C)c1` was “inactive”; that for `Cc1ccc(Cn2nnc3c(=O)[nH]c(C4CCN(S(=O)(=O)/C=C/c5ccccc5)CC4)nc32)cc1` was “inactive”.
For the compound `Cc1cccc(C2C3=C(CCCC3=O)N=C3c4ccccc4C(=O)C32)c1` (configuration not stated), the B-score entry was “inactive”.
In the case of `CC(C)n1c(-c2cccs2)nc2ccccc21`, the B-score entry is “inactive”.
As for `COc1ccc(OC)c(C(C)NC(=S)Nc2ccc(S(=O)(=O)Nc3ncccn3)cc2)c1` (configuration not stated), the B-score entry was “inactive”.
With `N#Cc1c(NC(=O)C2CC(Cl)=CCC2C(=O)O)sc2c1CCCCC2` (configuration not stated), the B-score was -6 (active).
For the compound `COc1ccc(C(=O)Nc2ccc(-n3nncc3C(C)(C)C)cc2)cc1`, the B-score entry was “inactive”.
As for `COC(=O)c1onc(-c2c(OC)cc(OC)cc2OC)c1C(=O)OC`, the B-score entry is “inactive”.
For `Cc1nn(-c2ccccc2)c(=O)c2noc(C)c12`, the B-score result was “inactive”.
The value for `COc1ccc(CCN(C)CCN2C(=O)c3ccccc3C2=O)cc1OC` was -8 (active).
As to `CCC1CCCCN1S(=O)(=O)Cc1ccccc1Cl` (configuration not stated), the B-score entry was “inactive”.
As to `CCOC(=O)/C(C#N)=C/c1cn(CCC(=O)O)nc1-c1ccc(Br)cc1`, the B-score entry is “inactive”.
With `COc1cc(NS(=O)(=O)c2ccc3ccccc3c2)c2ncccc2c1`, the B-score is -6 (active).
With `COc1ccc(Nc2cc(Sc3ccc(OC)cc3)ncn2)cc1`, the B-score entry is “inactive”.
On to `O=C(OCC(=O)N1CCCC1=O)c1cc(S(=O)(=O)N2CCOCC2)ccc1Cl`, for which the B-score entry was “inactive”.
For the compound `Cc1ccc(O)c(CNc2nc3ccccc3[nH]2)c1`, the B-score was -7 (active).
Consider `O=C(CSc1nc2ccccc2c(=O)n1CCCO)N1CCc2ccccc21`, for which the B-score was -7 (active).
To `CCN(CC)CCN(C(=O)c1cc(Cl)sc1Cl)c1nc2cc3c(cc2s1)OCO3` belongs “inactive”.
Turning to `O=C(Nc1cccc(S(=O)(=O)NC2=NCCC2)c1)C1CCCCC1`, the B-score result was “inactive”.
Regarding `CC1(C)OC(=O)C(=CSc2ccc(C(C)(C)C)cc2)C(=O)O1`, the B-score result is “inactive”.
With `NC1=NC[C@@H](Cc2ccc(O)cc2)N1CC1CCCCC1`, the B-score result was “inactive”.
Regarding `CC(=O)Nc1ccc(NC(=O)COc2ccccc2C(=O)Nc2cccc(Cl)c2Cl)cc1`, the B-score entry is “inactive”.
As for `N=c1c2c3c(sc2ncn1N)CCCC3`, the B-score result is “inactive”.
The value for `Cc1ccc(OCC(=O)NNC(=S)NCc2ccccc2)cc1` was “inactive”; that for `CN(CC(=O)N1CCN(c2ccccc2)CC1)S(=O)(=O)c1cccs1` was “inactive”.
Regarding `CSCCNCc1cn(-c2ccc(F)cc2F)nc1-c1ccccc1C`, the B-score was -7 (active).
`CCCc1cc(=O)[nH]c(SCC(=O)Nc2sc3c(c2C#N)CCCC3)n1`: the B-score is -6 (active).
With `Fc1ccccc1COc1cccc2cccnc12`, the B-score entry is “inactive”.
With `Cn1c(=O)c2c(nc(OCc3cccnc3)n2Cc2ccccc2)n(C)c1=O`, the B-score entry was “inactive”.
The value for `CC1CC(C)CN(CCCNC(=O)c2csc3c2CCCCC3)C1` (configuration not stated) was “inactive”; that for `COc1ccccc1NC(=S)NC(=O)C(C)C` was “inactive”.
Regarding `O=C(COC(=O)c1ccc(F)cc1)NCCCc1ccccc1`, the B-score entry was “inactive”.
As to `Cc1nn(-c2ccccc2)c2[nH]c(C(F)(F)F)cc(=O)c12`, the B-score is -7 (active).
`CCc1ccc(C(CNc2nc(C(F)(F)F)nc3ccccc23)N(C)C)cc1` (configuration not stated): the B-score was -7 (active).
Regarding `CC1(C)OC(=O)C(=CNC(CO)C(=O)O)C(=O)O1` (configuration not stated), the B-score entry was “inactive”.
Regarding `CCOc1ccc(Cn2c(SCCCCC#N)nc3c2c(=O)n(C)c(=O)n3C)cc1OCC`, the B-score is -5 (active).
In the case of `CCCCCCCCCOC1OC(CO)C(O)C(O)C1NC(C)=O` (configuration not stated), the B-score entry is “inactive”.
As to `N#Cc1cccc(Nc2c3c(nc4ccccc24)CCCC3)c1`, the B-score entry was “inactive”.
As for `Cc1cccc(NS(=O)(=O)c2ccc(C)c(C(N)=O)c2)c1`, the B-score result was “inactive”.
With `C[N+](C)(C)CCOP(=O)([O-])OC[C@H](O)CO`, the B-score entry was “inactive”.
`CC(C)n1c(NCc2c[nH]c3ccccc23)nc2ccccc21`: the B-score was -8 (active).
Take `Cc1nc2ccccc2n1C(=O)N1CCOCC1`: the B-score entry was “inactive”.
Take `COc1ccc(/C(C)=N/N2CCOCC2)c(O)c1`: the B-score result was “inactive”.
On to `COc1cc(CN2CCCC(C(=O)c3ccc(SC)cc3)C2)cc(Cl)c1O` (configuration not stated), for which the B-score result was “inactive”.
In the case of `Cc1ccc(C(=O)Nc2nnc(C3=COCCO3)o2)cc1C`, the B-score is -6 (active).
On to `CC(C)(C)NCc1cc(Br)ccc1OC1CCCC1`, for which the B-score entry is “inactive”.
For the compound `CN(C)c1cc(N)c2ccccc2n1` (tested in a mixture with another compound), the B-score is -5 (active).
Take `FC(F)Oc1ccccc1NC(=S)Nc1cccc(Cl)c1Cl`: the B-score is -7 (active).
Consider `CC(=O)NC1CC2CCCC(C1)N2CC(=O)Nc1ccccc1` (configuration not stated), for which the B-score entry is “inactive”.
Take `O=C(CN(Cc1ccc(Br)cc1)S(=O)(=O)c1ccccc1)NCc1ccncc1`: the B-score result is “inactive”.

These data come from PubChem BioAssay AID2247 (Johns Hopkins Ion Channel Center, 2010).
